# Source: PubChem
# GalR3 antagonist: blocks the human galanin receptor 3; inhibition, % at 3 µM; AID 651719; HEK293 GalR3-CNG cAMP membrane potential fluorescence; galR3 body fused to GalR1 C-terminus; 360,000 tested, 0.44% active; O60755;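 active means inhibition above the screen-wide average plus 3 SD, cut at about 13% in these data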;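 further: forskolin and galanin both at EC90 stimulate the cells; cAMP rise reported by CNG channel membrane potential dye signal; 0% = forskolin plus galanin with DMSO and 100% = forskolin alone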
# Target sequence (O60755 1-299 limits assumed): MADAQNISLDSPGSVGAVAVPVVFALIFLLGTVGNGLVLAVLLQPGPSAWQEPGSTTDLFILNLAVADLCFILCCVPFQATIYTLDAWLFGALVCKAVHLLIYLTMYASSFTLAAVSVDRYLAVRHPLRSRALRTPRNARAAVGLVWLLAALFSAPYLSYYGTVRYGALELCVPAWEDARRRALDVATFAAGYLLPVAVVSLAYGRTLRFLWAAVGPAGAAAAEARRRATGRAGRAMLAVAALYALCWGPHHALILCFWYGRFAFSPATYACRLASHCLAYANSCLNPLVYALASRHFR
# 697 NFkB inh: inhibitors of the PMA/ionomycin-induced NF-kB reporter in 697 B cells; 697 B-cell NF-kB luciferase reporter, 16 h; inhibition, % at 4 µM; 330,000 tested, 0.33% active; AID 435022; in the data active means inhibition above about 35%
# NR2E3 ag-1: activates human NR2E3 receptor; Q9Y5X4; CHO-S Gal4-NCOR/VP16-NR2E3 two-hybrid, luciferase; inhibition of corepressor binding, % at 3.98 µM; 360,000 tested, 0.35% active; AID 602229;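 active means inhibition above the mean of all tested compounds plus 3 SD, cut at about 70% in these data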;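 further: 0% = DMSO with NR2E3 transfected cells and 100% = cells lacking NR2E3 construct; higher means lower luciferase signal from less NR2E3 corepressor binding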
# NR2E3 ag-2: activates human photoreceptor nuclear receptor NR2E3. Q9Y5X4. GST-NR2E3/biotin-RetCOR TR-FRET, 1536-well. inhibition of corepressor binding, % at 4.78 µM. 320,000 tested, 0.12% active;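 active means percent inhibition above the cutoff of mean plus 3 SD of all tested compounds, set per screening campaign, cut at about 20% in these data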;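 further: 0% = DMSO wells and 100% = biotin wells as full block of FRET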
#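 System: GST-NR2E3 and biotin-RetCOR proteins; probe or stimulus: 7 nM biotin-RetCOR; doses: compound at 4.8 µM, single dose; schedule: Compound–protein incubation for 5 h at 4 °C; detection: time-resolved FRET; read-out: percent inhibition; controls: biotin wells as high control, 0.6% DMSO wells as low control; format: 1536-well plates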
# Gli-Sufu block: antagonists of Gli-Sufu signaling. Sufu-KO-LIGHT fibroblasts, Gli luciferase reporter luminescence. inhibition, % at 5 µM. 340,000 tested, 0.74% active. AID 588413;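 active means inhibition above about 55%, limit read from the data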;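 further: 0% = DMSO-treated cells and 100% = wells with medium but no cells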
# Jurkat NFkB inh: lowers PMA/ionomycin-induced NF-kB signal in Jurkat cells; AID 435003; inhibition, % at 4 µM; 330,000 tested, 0.53% active; PMA/ionomycin-induced NF-kB luciferase reporter, luminescence; in the data active means inhibition above about 50%
# GalR3 conf: GalR3 (human) antagonism, confirmation; HEK293 GalR3 CNG cAMP biosensor, membrane potential fluorescence; galR3 fused to GalR1 carboxy tail; challenged with forskolin and galanin at EC90; inhibition, % at 3 µM; AID 652245; shares compounds with GalR3 antagonist; 1,600 tested, 59% active;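 active means inhibition above the primary screen's cutoff, the mean inhibition of all screened compounds plus 3 SD, cut at about 13% in these data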;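 further: 0% = forskolin plus galanin and 100% = forskolin alone with DMSO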
# CNG parental: acts as nonspecific agonist in parental HEK-CNG cells | shares compounds with GalR3 antagonist | HEK293-CNG parental cells, cAMP membrane potential fluorescence; normalised: DMSO wells 0%, forskolin wells 100% | activation, % at 3 µM | 1,600 tested, 10% active | AID 652268; in the data active means activation above about 1.3%
# Active calls of the source: *; nt = no result given. A selection: hits, their analogues and other compounds. The true share with any hit is near 1.8%.
SMILES,GalR3 antagonist,697 NFkB inh,NR2E3 ag-1,NR2E3 ag-2,Gli-Sufu block,Jurkat NFkB inh,GalR3 conf,CNG parental
COCc1cc(N2CCNC[C@H]2C)ccc1N1CCS(=O)(=O)CC1,-7,nt,nt,nt,nt,nt,nt,nt
CCN(CC)S(=O)(=O)c1ccc(N2CCOCC2)c(NC(=O)COc2ccccc2)c1,nt,-10,-5,1,5,6,13*,0
CCOc1cc(/C=N/NC(N)=O)cc(Br)c1OCC(=O)Nc1ccccc1C,69*,6,-22,3,7,8,40*,0
COc1ccc(CCNC(=O)C2CCN(S(=O)(=O)c3cccc4nsnc34)CC2)cc1OC,-2,22,-20,-2,4,-2,nt,nt
Cc1ccc2nc(-c3cccc(S(=O)(=O)N4CC(C)OC(C)C4)c3)cn2c1 (stereo not drawn),2,-42,-8,-2,-5,-1,nt,nt
NC(=O)c1ccccc1N/C=C/C(=O)c1cccs1,-4,-128,-72,-3,14,-82,nt,nt
COc1ccccc1NC(=S)NC(=O)c1c(-c2ccccc2Cl)noc1C,15*,-11,1,-1,-3,1,6,0
COc1ccc(C)cc1NC(=O)c1ccc(NS(=O)(=O)c2cccc3cccnc23)cc1,51*,15,28,3,8,2,85*,0
COc1ccccc1NC(=O)CSc1nc(N)c(-c2ccccc2)c(=O)[nH]1,46*,7,-14,3,-13,-1,38*,1
COc1ccc(NC(=O)CSc2n[nH]c(-c3ccccc3)n2)cc1S(N)(=O)=O,-2,8,2,2,-6,5,nt,nt
O=C(CNC1CCCCC1)Nc1cccc(C(F)(F)F)c1,-13,-11,-5,-6,-24,-13,nt,nt
Cc1cc2nc(-c3cccc(Br)c3)c(Cc3cccc(Cl)c3)n2c(C)c1Br,-8,nt,-1,nt,nt,nt,nt,nt
Cc1sc2nc(C3CC3)nc(SCC(=O)N3CCc4ccccc4C3)c2c1C,-2,-9,1,-4,25,-6,nt,nt
OCC1OC(n2cnc3c(NC4CCCCC4)ncnc32)C(O)C1O (stereo not drawn),36*,22,-7,0,-3,3,49*,0
C=CCOc1c(Br)cc(/C=N/NC(N)=O)cc1OC,13*,6,7,-3,-1,14,7,0
Cc1nc2ccccc2n1CC(O)COc1ccc(Br)cc1 (stereo not drawn),-7,-25,9,-1,32,21,nt,nt
Cc1nn(-c2ccccc2)c(Cl)c1/C=C(\CC(=O)O)c1nc2ccccc2s1,13*,-1,11,2,6,-1,3,0
Cc1cccc(/C=C/c2nc3ccccc3c(=O)[nH]2)c1,-8,-172,-170,-5,-82,-45,nt,nt
C[C@H](O)[C@@H]1C(=O)N2CCc3c([nH]c4cccc(-c5ccccc5)c34)[C@@H]2C[C@@H]1N(C)C(=O)NC1CCCCC1,-10,nt,nt,nt,nt,nt,nt,nt
Cc1cccc(Nc2ncnc3ccc(Br)cc23)c1,-2,-7,-10,7,-10,0,nt,nt
Cn1c(=O)n(C)c2cc(NC(=O)CSc3nc4ccccc4c(=O)[nH]3)ccc21,-10,26,-8,0,-20,17,nt,nt
CCn1nc(C(=O)NNC(=O)CCOc2cc(C)ccc2C)c2ccccc2c1=O,-4,4,-14,2,-4,4,nt,nt
CCOC(=O)c1c(O)c(Cl)c(C)[nH]c1=O,16*,6,-19,1,-10,17,19*,0
Cc1ccc(N(CC(=O)NCc2ccco2)C(=O)CCC(=O)Nc2nccs2)cc1,14*,1,-5,3,11,-20,1,1
COc1cc2c(cc1OC)-c1cc(NC3CCCCCC3)nc(=O)n1CC2,52*,23,14,0,-4,10,58*,1
SMILES,GalR3 antagonist,697 NFkB inh,NR2E3 ag-1,NR2E3 ag-2,Gli-Sufu block,Jurkat NFkB inh,GalR3 conf,CNG parental
O=C(Nc1ccccc1)c1ccc(CN2CCc3ccccc3C2)cc1,92*,-6,-19,2,-3,13,102*,0
Cc1cccc(C)c1NC(=O)COC(=O)c1c2c(nc3ccccc13)/C(=C\c1ccc3c(c1)OCO3)CCC2,nt,nt,-32,-1,1,nt,-3,0
COc1cc(C(=O)O)ccc1OCc1ccccc1,-1,nt,nt,nt,nt,nt,nt,nt
COc1cc(/C=N/N=C(N)N)ccc1OCc1ccc(Cl)cc1,92*,-144,-118,1,52,-5,45*,1.8*
CCN(CCOC(=O)Nc1ccc(Cl)cc1)C(=O)Nc1ccc(Cl)cc1,-3,nt,nt,nt,nt,nt,nt,nt
COc1ccccc1CNC(=S)NC1CCCCC1,14*,-3,-13,-1,2,-4,12,0
COC(=O)N1Cc2ccnnc2CC1c1ccccc1-c1ccc(F)cc1 (stereo not drawn),-7,nt,nt,nt,nt,nt,nt,nt
O=C(c1ccc(CNS(=O)(=O)c2ccccc2)cc1)N1CCN(Cc2ccccc2)CC1,21*,-21,12,3,7,17,10,0
COc1ccc(CCNC(=O)c2cccnc2SC)cc1,13*,15,-41,0,1,7,27*,0
CCOC(=O)C1(Cc2cccc(Cl)c2)CCCN(C(=O)CCN2CCCC2=O)C1 (stereo not drawn),-1,-22,-57,-8,nt,-6,nt,nt
COc1ccc(-c2c3c(=O)n(C)c(=O)n(C)c3cn2-c2cc(OC)ccc2OC)cc1,18*,5,5,3,-21,-3,20*,0
OC[C@H]1O[C@@H](n2cnc3c(NCc4ccco4)ncnc32)[C@H](O)[C@@H]1O,-6,nt,4,nt,11,nt,nt,nt
CC(C)=CCOc1ccc([C@@H]2COc3c(ccc4c3C=CC(C)(C)O4)C2)c(O)c1,19*,-23,31,-1,9,7,18*,22*
COc1ccc(/C=N/NC(=O)C(=O)N2CCCCCC2)cc1[N+](=O)[O-],17*,11,5,-2,-4,8,22*,0
COc1cc(OC)cc(C(=O)NCC2CCN(C(=O)C(=O)c3cc4ccccc4o3)CC2)c1,1,nt,nt,nt,nt,nt,nt,nt
C1=CC2CC1CC2CN1CCN(Cc2ccccc2)CC1 (stereo not drawn),nt,11,20,3,-1,2,2,1.8*
